# Compound activity deposited in PubChem BioAssay by several laboratories.
# MC4R antag cAMP: human MC4R antagonism in cAMP assay | P32245 | actives 0.48% (n = 360,000) | inhibition, % at 6.5 µM | MC4R-expressing cells, MTII-stimulated cAMP, LANCE TR-FRET;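 active = inhibition above its plate's cutoff, the mean of tested wells on that plate plus 3 SD, cut at about 29% in these data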;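 also: 0% = Melanotan II alone and 100% = Melanotan II plus saturating MCL0020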
# Target sequence (P32245 whole entry, looked up): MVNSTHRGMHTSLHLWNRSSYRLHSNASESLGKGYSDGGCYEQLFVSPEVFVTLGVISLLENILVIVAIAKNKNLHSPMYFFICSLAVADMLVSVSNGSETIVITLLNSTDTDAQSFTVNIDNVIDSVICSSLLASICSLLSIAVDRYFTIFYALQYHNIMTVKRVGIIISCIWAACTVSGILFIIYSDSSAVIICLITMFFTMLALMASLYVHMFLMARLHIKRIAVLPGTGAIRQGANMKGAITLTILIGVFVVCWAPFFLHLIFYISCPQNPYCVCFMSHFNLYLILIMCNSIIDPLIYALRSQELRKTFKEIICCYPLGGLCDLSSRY
#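 System: U2OS cells stably expressing human melanocortin 4 receptor (MC4R). Reagent: Melanotan II challenge after compound preincubation. Doses: 6.5 µM. Times: 30-min compound, 1-h challenge, 1-h detection, room temperature. Measured by: TR-FRET with Eu-cAMP and labeled anti-cAMP, 671 nm. Replicates: singlicate.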
# NR2E3 ag-1: agonists of human NR2E3 nuclear receptor; actives 0.35% (n = 360,000); inhibition of corepressor binding, % at 3.98 µM; CHO-S Gal4-NCOR/VP16-NR2E3 two-hybrid, luciferase; Q9Y5X4;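 active = inhibition above the mean of all tested compounds plus 3 SD, cut at about 70% in these data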;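 also: 0% = DMSO with NR2E3 transfected cells and 100% = cells lacking NR2E3 construct; higher means lower luciferase signal from less NR2E3 corepressor binding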
# PG9 binder: small molecules binding HIV-1 gp120 antibody PG9. TR-FRET gp120-PG9 antibody binding. actives 0.43% (n = 360,000). inhibition, % at 6.7 µM; in the data active = inhibition above about 8.5%
# MC4R barr agon: activates human MC4R beta-arrestin recruitment; actives 0.98% (n = 360,000); P32245; U2OS MC4R beta-arrestin complementation, luminescence; percent of melanotan II response, DMSO zero; activation, % at 8.9 µM;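 active = activation above a per-plate cutoff, the mean activation of sample wells on that plate plus 3 SD, cut at about 8% in these data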
# NR2E3 ag-2: NR2E3 (human) agonism. GST-NR2E3/biotin-RetCOR TR-FRET, 1536-well. inhibition of corepressor binding, % at 4.78 µM. actives 0.12% (n = 320,000). AID 2300;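 active = percent inhibition above the cutoff of mean plus 3 SD of all tested compounds, set per screening campaign, cut at about 20% in these data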;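 also: 0% = DMSO wells and 100% = biotin wells as full block of FRET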
#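 Test system: GST-NR2E3 and biotin-RetCOR proteins | Quantity: 1.35 nM GST-tagged NR2E3 final | Medium: Tris pH 7.5 | Also added: 7 nM biotin-RetCOR | Dosing: Compound at 4.8 µM, single dose | Timing: 5 h at 4 °C | Detection: Time-resolved FRET | Read-out basis: Percent inhibition | Benchmarks: Biotin wells as high control, 0.6% DMSO wells as low control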
# Rev-erbA mod: modulates human Rev-erb alpha binding to DNA; Rev-erbα–FITC-DNA binding, fluorescence polarization, 90 min; activity, % at 10 µM; actives 0.79% (n = 370,000);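 active = activity above about 14%, limit read from the data; passing the limit was not always enough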;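 also: 0% = DMSO wells with 35 nM protein and 100% = DMSO wells with 750 nM protein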
# NR2E3 ag confirm: confirmation of human NR2E3 agonists; shares compounds with NR2E3 ag-1; CHO-S mammalian two-hybrid NR2E3-NCOR, luciferase luminescence; inhibition, % at 3.98 µM; actives 51% (n = 2,300);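 active = average inhibition above a cutoff equal to the mean inhibition of all tested compounds plus one SD, cut at about 70% in these data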;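 also: 0% = DMSO in NR2E3 cells and 100% = DMSO in cells lacking NR2E3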
# GAL4-VP16 luc: reduces GAL4-VP16 reporter signal in NR2E3 counterscreen; shares compounds with NR2E3 ag-1; CHO-S GAL4-VP16 luciferase reporter, luminescence; inhibition, % at 3.98 µM; actives 29% (n = 2,300); AID 624379;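 active = mean inhibition above a cutoff equal to the average over all tested compounds plus one standard deviation, cut at about 70% in these data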;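 also: luciferase from a UAS reporter driven by GAL4-VP16 transactivation; 0% = DMSO with VP16-transfected cells and 100% = DMSO with cells lacking VP16; higher means less reporter light so more repression of VP16 activity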
# The depositor's hits bear a star; / = no result given. A selection: hits, their analogues and other compounds. The true share with any hit is near 2.7%.
SMILES,MC4R antag cAMP,NR2E3 ag-1,PG9 binder,MC4R barr agon,NR2E3 ag-2,Rev-erbA mod,NR2E3 ag confirm,GAL4-VP16 luc
COc1cc(/C=N/NC(=O)Cc2c[nH]c3ccccc23)cc(OC)c1OC,5,-29,-1,0,-2,3,/,/
Cc1cc(S(=O)(=O)N2CCOCC2)ccc1NC(=O)c1ccc(F)cc1,-2,8,-2,0,-1,6,/,/
COc1ccc(C(C)=O)cc1COC(=O)c1cccnc1Cl,-2,-20,0,-2,-1,-1,/,/
N=C1SCC(=O)N1c1ncc(Cc2ccc(F)cc2)s1,-6,97*,0,-4,-2,-2,57,22
COC(=O)CC1C(=O)NCCN1C(=O)c1oc2c(C)c(C)ccc2c1C (centres undefined),-5,-20,1,-1,/,4,/,/
CCOC(=O)CN(c1sc(C)c(C)c1C(=O)OCC)S(=O)(=O)c1ccc(C)cc1,9,14,-2,0,/,-4,/,/
Cc1cc(NC(=O)CSc2nc3ccccc3c(=O)n2CCCC(=O)NCc2ccccc2)n[nH]1,-10,-1,0,2,-1,-3,/,/
COCCNC(=S)N/N=C(\C)c1ccccc1O,-2,66,1,-1,0,3,-73,-50
Cc1sc2ncnc(NCC(C)(C)N3CCOCC3)c2c1C,3,91*,2,1,2,-4,80*,66
Cc1cccc(NC(=S)N=Nc2c(O)[nH]c3ccccc23)c1,-4,67,0,-2,-5,8,13,-11
O=C(O)c1cc2c(ccc3ccccc32)oc1=O,6,0,2,-2,-6,6,/,/
O=C(N=Nc1c(O)[nH]c2ccccc12)Nc1ccccc1,-9,-106,-3,0,/,4,/,/
Cn1nnnc1Sc1ncnc2scc(-c3cccc(Br)c3)c12,-4,51,0,-1,/,-4,26,46
CCCOc1ccc(OCC(=O)c2[nH]c(C)c(C(C)=O)c2C)cc1,-7,79*,/,-2,3,-3,94*,78*
O=C(O)C1C2C=CC(C2)C1C(=O)Nc1ccc2c(c1)OCCO2 (centres undefined),4,63,/,0,0,/,22,-3
CN(C(=O)C(C)(C)C)c1ccc(OCC(=O)N2CCc3ccccc3C2)cc1,5,76*,0,-3,-4,-5,62,63
CCOC(=O)c1ccc(N/C=C/C(=O)c2ccccc2)cc1,7,-135,-3,-1,6,1,/,/
CC(=O)Nc1ccc(S(=O)(=O)Oc2ccc(C(=S)N3CCCCC3)cc2)cc1,17,55,-3,0,-4,4,70*,62
Cc1csc2ncnc(N3CCN(C(=S)Nc4ccc(F)cc4F)CC3)c12,6,61,-2,1,1,0,93*,82*
S=C(NCc1ccccc1)Nc1cccc2cnccc12,22,66,-2,0,-1,2,78*,60
COc1ccc(C(N)c2csc(Nc3cc(Oc4ccccc4)ncn3)n2)cc1 (centres undefined),-7,-18,-1,4,/,-3,/,/
